Our source for the cytotoxicity values is ChEMBL document CHEMBL4513216, “Probing the Open Global Health Chemical Diversity Library for Multistage-Active Starting Points for Next-Generation Antimalarials” (ACS Infect Dis, 2020).

This series in a line: Toxicity liver stage against HepG2, at 10uM. In kind it is cell-based. Set-up: test concentration 10 uM, cell line HepG2-A16-CD81EGFP. The following applies: human, HepG2-A16-CD81EGFP cells; read-out: INHIBITION
A digest of the protocol:
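Uninfected HepG2-A16-CD81EGFP cells, 3 × 10^3 per well, 1536-well, plated on prespotted compound at 10 μM final, parasite-free screening media added to match infected plates; puromycin 10 μM positive, DMSO 0.5% negative; run in parallel with 48 h PbLuc assay at 37 °C, 5% CO2; viability by CellTiter-Glo luminescence, normalized to controls.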

Molecules are shown by their SMILES.

As to `COc1ccc(CN2CCOCC3(CCN(C4CCOCC4)C3)C2)cc1` (stereo not given), the cytotoxicity at 10 µM was determined as 0.466%.
For `CNc1cc2c(nn1)CCN(C(=O)c1ccc(-n3cccn3)nc1)C2`, the cytotoxicity at 10 µM is -4.78%.
In the case of `CNc1cc2c(nn1)CCN(C(=O)c1cc(F)cc(F)c1)C2` it was -5.97%.
To `Cc1nc2c(c(=O)n1C)CN(C(=O)C1CCCN(C(=O)N(C)C)C1)C2` (stereo not given) belongs -5.18%; to `CN(CCO)C(=O)c1coc(CN2CCN(c3ccccc3F)CC2)n1`, 15.7%; to `CCCC(=O)N1CCC(Nc2ncc(Br)cn2)CC1`, -8.69%.
To `Cc1nc(N2CCN(C(=O)c3cccnc3)CC2)cc(-n2cccc2)n1` belongs -5.19%; to `CCS(=O)(=O)NCCN(CCO)C1CCc2ccccc21` (stereo not given), 14.4%; to `OCc1ccccc1CNCC1CNc2ccnn2C1` (stereo not given), -11.9%.
Turning to `CC(C)(C)c1noc(-c2nc3c([nH]2)CCCNC3=O)n1`, the cytotoxicity at 10 µM is -3.83%.
To `N#Cc1ccc(CN2C[C@@H](F)[C@@H](OCc3nc4cnccc4[nH]3)C2)cc1` belongs -3.67%; to `Cc1n[nH]c(=O)c2c(NC(=O)CN3CCOC(C)C3)oc(C)c12` (stereo not given), -0.524%; to `COc1ccc(CC(=O)N2CC[C@@H]3NC(=O)CC[C@@H]32)cc1`, -1.89%.
Regarding `c1ccc(Oc2cc(CNCC3CNc4ccnn4C3)ccn2)cc1` (stereo not given), the cytotoxicity at 10 µM worked out at 3.1%.
Consider `CCCC(C(=O)NC1CCN(S(C)(=O)=O)CC1)c1ccccc1` (stereo not given), for which the cytotoxicity at 10 µM is -1.38%.
Turning to `CC(=O)N1CCN(C(=O)c2cc(C(C)C)no2)[C@H]2CS(=O)(=O)C[C@H]21`, the cytotoxicity at 10 µM is -7.8%.
Regarding `Cc1oc(C)c(C(=O)N2CCCN(c3nccs3)CC2)c1C`, the cytotoxicity at 10 µM came out at 1.53%.
`COc1ccccc1Oc1ncccc1CNC(=O)C(O)C(F)(F)F` (stereo not given): the cytotoxicity at 10 µM is -3.37%.
To `COCCC(=O)NCc1ccc(-c2ccccc2C(=O)O)nc1` belongs 2.28%; to `O=C(CCn1cccn1)NCCOc1ncc(Cl)cc1Cl`, -3.82%; to `COc1ccc(C2CCCN2C(=O)NCCNc2ccccn2)cc1` (stereo not given), 6.64%.
In the case of `CSCC(=O)N(Cc1ccccn1)Cc1ccccc1C` it was 7.79%.
To `Cc1noc(C)c1C(=O)N1CCOC2(COCCN(C(C)C)C2)C1` (stereo not given) belongs 2.71%; to `C[C@@H]1C[C@@H]2CCN(Cc3ccccn3)C[C@H]2O1`, -75.9%.
With `CN(Cc1ccccc1CN1CCCC1)C(=O)c1c(O)cccc1O`, the cytotoxicity at 10 µM is -5.84%.
To `O=C(CN1CCOc2ccccc2C1)NCc1cc2n(n1)CCNC2` belongs 1.03%.
To `Cc1cc(C)n(CC2CCCCN2Cc2cscn2)n1` (stereo not given) belongs 1.78%; to `CCOc1ccc(OCCN2CCC(N3CCNC3=O)CC2)cc1`, 41.3%.
For `CCS(=O)(=O)N1CCO[C@H]2[C@H](Oc3ncccc3F)CC[C@@H]21`, the cytotoxicity at 10 µM is 2.63%.
Regarding `Cc1nc(-c2ccccc2)sc1CSC(C)C(N)=O` (stereo not given), the cytotoxicity at 10 µM is -6.55%.
For the compound `O=C(Cc1ccccc1F)N1CCCCC1c1ccn2ccnc2n1` (stereo not given), the cytotoxicity at 10 µM was -3.83%.
To `O=C(Nc1ccccn1)NC(CCCO)c1ccccc1` (stereo not given) belongs 3.72%.
In the case of `CC(C)N1CCO[C@@H]2CN(S(=O)(=O)c3cccs3)CC[C@@H]2C1` it was 5.9%.
In the case of `Cc1cccc(C(C)CNC(=O)N2CCOCC3(CCOCC3)C2)c1` (stereo not given) it was 8.84%; in that of `CC(C)CCNC(=O)C(c1cccc(F)c1)N(C)C` (stereo not given), -5.77%.
`CO[C@@H]1CN(c2ccccc2)S(=O)(=O)[C@@]12CCN(C(=O)N(C)C)C2`: the cytotoxicity at 10 µM is 10.1%.
Consider `CCOc1ccc(CN2CC[C@@](C)(O)[C@@H](Cc3ccccc3)C2)cn1`, for which the cytotoxicity at 10 µM was -2.02%.
As for `COc1ccc(CN2C[C@@H]3C[C@H](C(=O)Nc4cccnc4)[C@H](C2)O3)cc1`, the cytotoxicity at 10 µM was -72.4%.
Consider `O=C(c1ccc2[nH]ccc2c1)N1CC[C@@H]2CN(CC3CC3)CCO[C@@H]2C1`, for which the cytotoxicity at 10 µM was -108%.
For the compound `CC1CN(C)CCN1C(=O)c1cnc2onc(CC(C)(C)C)c2c1` (stereo not given), the cytotoxicity at 10 µM is -1.6%.
In the case of `CC(C)C(=O)N(C)Cc1nnc2n1CCCCC2` it was -8.2%; in that of `O=C(O)C(c1ccc(O)cc1)N1CCC(N2CCSCC2)CC1` (stereo not given), 0.646%.
In the case of `CCOC1CCN(C(=O)c2cc(-c3ccc(Cl)cc3)on2)CC1`, the cytotoxicity at 10 µM is -5.08%.
For `CCc1cc(N2CCC(Nc3ccc(Cl)cn3)CC2)ncn1`, the cytotoxicity at 10 µM amounted to 49.1%.
In the case of `CC(C)OCCCNC(=O)CS(=O)(=O)Cc1ccc(C(C)C)cc1` it was 0.239%.
Consider `O=C(c1ccc(F)cc1)N1CCOC(c2nc(-c3ncccn3)no2)C1` (stereo not given), for which the cytotoxicity at 10 µM is -12.4%.
In the case of `CC(C)NC(=O)c1nc2c(s1)CCCN2c1ccccc1` it was 4.29%; in that of `CC(C)(C)OC(=O)N1CCC(C(=O)NCc2cc3ccccc3[nH]2)C1` (stereo not given), 2.34%.
In the case of `Cc1cc(N2CCN(C(=O)c3cn(C)c4ccccc34)CC2)nc(C)n1` it was -1.96%.
In the case of `CN1C(=O)C(c2ccccc2)CC12CCN(CCN1CCCC1=O)CC2` (stereo not given), the cytotoxicity at 10 µM is -14.6%.
In the case of `Cc1nc(C)n(CC2CCCN2CCOc2cccc(F)c2)n1` (stereo not given) it was -0.945%.
To `N#Cc1c(SCCN2CCOCC2)sc2c(O)cc(O)nc12` belongs -7.5%; to `CCn1nc(C)c(CNC(=O)c2nnc3ccccc3n2)c1C`, 5.81%.
For `COc1ccc2c(ccn2CCC(=O)N[C@H](C(=O)O)C(C)C)c1`, the cytotoxicity at 10 µM stood at 5.98%.
Take `O=C(CCc1cn[nH]c1)N1C[C@@H](CN2CCCCCC2)[C@@H](CO)C1`: the cytotoxicity at 10 µM was found to be 2.62%.
In the case of `Oc1nc(C2CC2)nc2c1nnn2C1CCN(Cc2ccoc2)CC1` it was 6.01%.
To `O=C(CNCC1CCCN1c1cccnn1)NCCc1cccs1` (stereo not given) belongs -6.84%; to `CC(=O)Nc1cccc2c1ccn2CC(=O)Nc1nc[nH]n1`, -0.79%; to `Cc1cc(NC(=O)C(C)N2CCN(c3nc(C)ns3)CC2)on1` (stereo not given), -9.48%.
Regarding `O=C(NCCNc1ncccn1)N1CCc2ccccc2C1`, the cytotoxicity at 10 µM is -5.65%.
In the case of `CCO[C@H]1CC[C@H]2[C@H]1OCCN2C(=O)COc1ccccc1` it was -94%; in that of `Cc1nc(CN2CCCC(CCc3ccccc3C(F)(F)F)C2)co1` (stereo not given), 0.663%; in that of `CCn1c(C2CCN(C(=O)c3ccc4cc[nH]c4c3)CC2)n[nH]c1=O`, -18.5%.
Regarding `CCCN(CCC)S(=O)(=O)NC(C)C(=O)N(C)C` (stereo not given), the cytotoxicity at 10 µM was -0.237%.
In the case of `CC1CCN(CCNC(=O)C2CCN(C(=O)C(C)(C)C)CC2)CC1` it was 6.81%; in that of `CN(Cc1ccc2c(c1)OCO2)C(=O)C1CC(c2cccc(F)c2)=NO1` (stereo not given), 10.7%; in that of `CC(C)CN1C(=O)C2(CCCC2)NC1c1cccnc1` (stereo not given), 3.71%.
In the case of `COc1cccc(Nc2nc(C3CCCNC3)c3sc(C)c(C)n23)c1` (stereo not given) it was -4.93%; in that of `COCCn1c2c(ccc1=O)CC(NC(=O)c1cscn1)CC2` (stereo not given), -97%; in that of `COCC(=O)N1CC[C@@H]2O[C@@H](C)C[C@H]2C1`, -69.6%.
Regarding `CN(C)c1cc(C(=O)Nc2cccnc2N2CCSCC2)ccn1`, the cytotoxicity at 10 µM was -2.9%.
To `CC(C)N1CCC(C(=O)N(C)CC(=O)c2ccc(O)cc2)CC1` belongs -4.33%; to `COC(=O)c1cccc(CN(C)C(C)c2ccccn2)c1` (stereo not given), 5.85%; to `O=C(NC1CC1)C(c1ccccc1)N1CCN(Cc2ccc(Cl)s2)CC1` (stereo not given), 4.46%.
To `CCn1c(Cn2cncn2)nnc1C1CCN(C2CCNCC2)CC1` belongs -0.0807%; to `O=C(O)c1cc2c(nc1-c1ccsc1)CCN(C(=O)C1CC1)CC2`, 14.4%.
Regarding `CCn1cc(NS(=O)(=O)c2ccc(Br)s2)c(C(N)=O)n1`, the cytotoxicity at 10 µM was found to be 2.3%.
To `CN(CC(=O)N1CCC(Cc2cccc(C(N)=O)c2)C1)C1CCCC1` (stereo not given) belongs -7.92%; to `Cc1cncnc1C1CCN(C(=O)CN(C)C)CC1`, -7.91%.
To `O=C(c1ccccn1)N1CCc2ncnc(-c3ccncc3)c2CC1` belongs -1.82%.
To `COCCn1cnc2ccc(NC(=O)C3CC3)cc2c1=O` belongs -7.89%.
As to `CC1CCN(S(=O)(=O)NCCCn2cncn2)CC1`, the cytotoxicity at 10 µM was -4.91%.
On to `O=C(CSCCN1CCOCC1)N1CCCCCC1`, for which the cytotoxicity at 10 µM was 10.4%.
In the case of `CC(C)c1nn(C)c(N2CCOCC2)c1CNCCC(=O)N(C)C` it was -16.5%; in that of `CN(Cc1ccccn1)C1CC2(CCN(Cc3ccccn3)CC2)C1`, -87%; in that of `CCc1cnc(C)nc1NCCN1CCCC(C(N)=O)C1` (stereo not given), -2.54%.
To `CS(=O)(=O)NCc1cc(-c2cc(F)cc(F)c2)nc(N2CCCC2)n1` belongs -1.53%.
In the case of `Nc1ncncc1-c1noc([C@@H]2CCCN2Cc2cccnc2)n1` it was -7.29%.
Consider `c1cc(CNCc2ccnc(N3CCCC3)c2)c2c(c1)OCO2`, for which the cytotoxicity at 10 µM worked out at 3.21%.
To `O=C1CCc2cc(-c3csc(CCN4CCCC4=O)n3)ccc2N1` belongs -6.64%; to `COc1ccccc1CNC(=O)N1CCCC(c2nncn2C)C1` (stereo not given), -6.51%; to `COCCCS(=O)(=O)N(Cc1cccc(C)c1)Cc1ccccn1`, 2.47%.
Take `CO[C@H]1CCN(Cc2cnn(C)c2)[C@@H]2CN(Cc3ccncc3)C[C@H]12`: the cytotoxicity at 10 µM was 2.29%.
In the case of `Cc1ccccc1C1(C(=O)NCCN2CCOCC2)CCOCC1` it was -3.07%.
To `O=C(CCc1cc2n(n1)CCN(Cc1ccncc1)C2)N1CCCC1` belongs -7.97%.
